In ChEMBL document CHEMBL4725282, “Discovery of a Conformationally Constrained Oxazolidinone with Improved Safety and Efficacy Profiles for the Treatment of Multidrug-Resistant Tuberculosis” (J Med Chem, 2020):
≈ marks a conversion by molar mass, not a printed value.

What was measured:
[1] = Ratio of MIC for antitubercular activity against linezolid-resistant Mycobacterium tuberculosis to MIC for antitubercular activity against Mycobacterium tuberculosis H37Rv; assay type: functional
[2] = tested on: Mycobacterium tuberculosis; assay: Antitubercular activity against linezolid-resistant Mycobacterium tuberculosis incubated for 7 days by microplate alamar blue assay; assay type: functional; details: 168 h, time 7 day
Procedure, shortened: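 MIC determined by microplate alamar blue assay (MABA) following a published protocol.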

Structure (SMILES) | Ratio [1] | MIC [2]
CC(=O)NC[C@@H]1OC(=O)N2c3cc(F)c(N4CC[S+]([O-])CC4)cc3OC[C@@H]12 | 4 | 6.68 µg/mL (≈ 16.8 µM)
CC(=O)NC[C@@H]1OC(=O)N2c3cc(F)c(N4CCSCC4)cc3OC[C@@H]12 [listing 1 of 2 here] |  | 0.24 µg/mL (≈ 0.629 µM)
CC(=O)NC[C@@H]1OC(=O)N2c3cc(F)c(N4CCSCC4)cc3OC[C@@H]12 [listing 2 of 2 here] | 4 | 
NNC(=O)c1ccncc1 [ISONIAZID] |  | 0.04 µg/mL (≈ 0.292 µM)
CC(=O)NC[C@H]1CN(c2ccc(N3CCOCC3)c(F)c2)C(=O)O1 [LINEZOLID] |  | 3.92 µg/mL (≈ 11.6 µM)
CO[C@H]1/C=C/O[C@@]2(C)Oc3c(C)c(O)c4c(O)c(c(/C=N/N5CCN(C)CC5)c(O)c4c3C2=O)NC(=O)/C(C)=C\C=C\[C@H](C)[C@H](O)[C@@H](C)[C@@H](O)[C@@H](C)[C@H](OC(C)=O)[C@@H]1C [RIFAMPIN] |  | 0.03 µg/mL (≈ 0.0365 µM)
CC(=O)NC[C@H]1CN(c2ccc(N3CCSCC3)c(F)c2)C(=O)O1 [SUTEZOLID] | 4 | 0.96 µg/mL (≈ 2.72 µM)
